Data published in ChEMBL document CHEMBL5038578, “Design, Synthesis, and Biological Evaluation of Peptidomimetic Aldehydes as Broad-Spectrum Inhibitors against Enterovirus and SARS-CoV-2” (J Med Chem, 2022).

Legend:
[1] = Inhibition of Human enterovirus 71 3C-like protease expressed in Escherichia coli BL21 (DE3) cells using Dacyl-KTSAVLQSGFRKMEEdans as fluorogenic substrate incubated for 10 mins by FRET assay; design: species or system Enterovirus A71
Outline: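 EV71 3Cpro expressed with N-terminal His-SUMO2 tag, tag cut by SENP2, then purified on Ni-NTA, Q-Sepharose and Superdex200. Enzyme at 5 μM final, preincubated 10 min with serial compound dilutions in 25 mM Tris pH 8.0, 150 mM NaCl, 10% glycerol. Fluorescence read at ex 340/em 490 nm. IC50 (mean ± SD, ≥3 experiments) by nonlinear regression.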

Enterovirus A71 = test: Antiviral activity against Human enterovirus 71 BrCr infected in human RD cells assessed as reduction in virus-induced cytopathic effect incubated for 4 days by MTS/PMS assay; type: functional, organism-based; details: Enterovirus A, 96 h
Outline: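 RD cells (2.5 × 10^4/well) adhered overnight, then infected with EV71 BrCr and given serial compound dilutions. Incubated 4 days, until full CPE in virus controls. Viability by MTS/PMS, absorbance at 498 nm after 1–2 h at 37 °C. Normalised to infected and uninfected untreated controls; EC50 by curve fitting.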

[2] = Cytotoxicity against human RD cells assessed as reduction in cell viability measured after 4 days by MTS/PMS assay; type: toxicity, cell-based; details: time 4 day
[3] = Inhibition of SARS-CoV2 3C-like protease expressed in Escherichia coli BL21 (DE3) cells using Mca-AVLQSGFR-Lys(Dnp)-Lys-NH2 as fluorogenic substrate incubated for 10 mins by FRET assay; design: species or system Severe acute respiratory syndrome coronavirus 2
SARS-CoV-2 = test: Antiviral activity against SARS Cov-2 infected in Vero E6 cells assessed as reduction in viral RNA replication measured 24 hrs post infection by qRT-PCR analysis; type: functional, organism-based; details: Severe acute respiratory syndrome coronavirus 2, Vero C1008, 24 h
[4] = Cytotoxicity against African green monkey Vero E6 cells assessed as reduction in cell viability incubated for 24 hrs by CCK8 assay; type: toxicity, cell-based, Vero C1008; details: chlorocebus sabaeus
Outline: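 Vero E6 cells (2 × 10^4/well) exposed to graded compound concentrations for 24 h. Relative surviving cell number measured by CCK-8.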

[5] = Tmax in CD1 mouse at 20 mg/kg, ip measured after 24 hrs by LC-MS/MS analysis; type: ADME, organism-based; details: in vivo
Outline: (§1)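 Male CD-1 mice, n = 3 per group. Compound given in DMSO/EtOH/PEG300/NaCl (5:5:40:50, v/v/v/v) at 20 mg/kg ip, 5 mg/kg sc or 5 mg/kg iv. Blood sampled at 0.05, 0.25, 0.75, 2, 4, 8 and 24 h after dosing. Compound concentration in serum quantified by LC-MS/MS.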

rhinovirus A2 = test: Antiviral activity against wild type Rhinovirus-A02 infected in HeLa cells assessed as reduction in virus-induced cytopathic effect incubated for 3 days by MTS/PMS assay; type: functional, cell-based; details: Rhinovirus A, 72 h
rhinovirus B14 = test: Antiviral activity against wild type Human rhinovirus B14 infected in HeLa cells assessed as reduction in virus-induced cytopathic effect incubated for 3 days by MTS/PMS assay; type: functional, organism-based; details: Rhinovirus B, 72 h
enterovirus D68 = test: Antiviral activity against Human enterovirus 68 infected in HeLa cells assessed as reduction in virus-induced cytopathic effect incubated for 4 days by MTS/PMS assay; type: functional, organism-based; details: Enterovirus D, 96 h
Coxsackievirus A21 = test: Antiviral activity against Human coxsackievirus A21 infected in HeLa cells assessed as reduction in virus-induced cytopathic effect incubated for 3 days by MTS/PMS assay; type: functional, organism-based; details: Enterovirus C, 72 h
Coxsackievirus B3 = test: Antiviral activity against Human coxsackievirus B3 infected in Vero cells assessed as reduction in plaque formation treated 2 hrs post viral infection and measured 3 to 4 days post-infection by Giemsa staining based plaque reduction assay; type: functional, organism-based; details: Enterovirus B
[6] = Cmax in CD1 mouse at 20 mg/kg, ip measured after 24 hrs by LC-MS/MS analysis; type: ADME, organism-based; design: route intraperitoneal, time 24 hrs, dose 20 mg/kg; details: in vivo; outline: as §1
[7] = Half life in CD1 mouse at 20 mg/kg, ip measured after 24 hrs by LC-MS/MS analysis; type: ADME, organism-based; details: in vivo; outline: as §1
[8] = Half life in CD1 mouse at 5 mg/kg, sc measured after 24 hrs by LC-MS/MS analysis; type: ADME, organism-based; details: in vivo; outline: as §1
[9] = Half life in CD1 mouse at 5 mg/kg, iv measured after 24 hrs by LC-MS/MS analysis; type: ADME, organism-based; details: in vivo; outline: as §1
[10] = Tmax in CD1 mouse at 5 mg/kg, sc measured after 24 hrs by LC-MS/MS analysis; type: ADME, organism-based; details: in vivo; outline: as §1
[11] = Cmax in CD1 mouse at 5 mg/kg, sc measured after 24 hrs by LC-MS/MS analysis; type: ADME, organism-based; design: route subcutaneous, time 24 hrs, dose 5 mg/kg; details: in vivo; outline: as §1
[12] = AUClast in CD1 mouse at 20 mg/kg, ip measured after 24 hrs by LC-MS/MS analysis; type: ADME, organism-based; design: route intraperitoneal, time 24 hrs, dose 20 mg/kg; details: in vivo; outline: as §1
[13] = AUClast in CD1 mouse at 5 mg/kg, sc measured after 24 hrs by LC-MS/MS analysis; type: ADME, organism-based; design: route subcutaneous, dose 5 mg/kg, time 24 hrs; details: in vivo; outline: as §1
[14] = AUClast in CD1 mouse at 5 mg/kg, iv measured after 24 hrs by LC-MS/MS analysis; type: ADME, organism-based; design: route intravenous, time 24 hrs, dose 5 mg/kg; details: in vivo; outline: as §1
[15] = AUC (0 to infinity) in CD1 mouse at 20 mg/kg, ip measured after 24 hrs by LC-MS/MS analysis; type: ADME, organism-based; design: route intraperitoneal, dose 20 mg/kg, time 24 hrs; details: in vivo; outline: as §1
[16] = AUC (0 to infinity) in CD1 mouse at 5 mg/kg, sc measured after 24 hrs by LC-MS/MS analysis; type: ADME, organism-based; design: route subcutaneous, time 24 hrs, dose 5 mg/kg; details: in vivo; outline: as §1
[17] = AUC (0 to infinity) in CD1 mouse at 5 mg/kg, iv measured after 24 hrs by LC-MS/MS analysis; type: ADME, organism-based; design: route intravenous, dose 5 mg/kg, time 24 hrs; details: in vivo; outline: as §1
[18] = Clearance in CD1 mouse at 5 mg/kg, iv measured after 24 hrs by LC-MS/MS analysis; type: ADME, organism-based; details: in vivo; outline: as §1
[19] = Mean residence time in CD1 mouse at 20 mg/kg, ip measured after 24 hrs by LC-MS/MS analysis; type: ADME, organism-based; details: in vivo; outline: as §1
[20] = Mean residence time in CD1 mouse at 5 mg/kg, sc measured after 24 hrs by LC-MS/MS analysis; type: ADME, organism-based; details: in vivo; outline: as §1
[21] = Mean residence time in CD1 mouse at 5 mg/kg, iv measured after 24 hrs by LC-MS/MS analysis; type: ADME, organism-based; details: in vivo; outline: as §1
[22] = Volume of distribution at steady state in CD1 mouse at 5 mg/kg, iv measured after 24 hrs by LC-MS/MS analysis; type: ADME, organism-based; details: in vivo, read-out: Vdss; outline: as §1

## Cc1cc(C(=O)N[C@H](C(=O)N[C@@H](Cc2ccccc2)C(=O)N[C@H](C=O)C[C@@H]2CCNC2=O)C(C)C)no1
[1]
  IC50: 6.73 µM
Enterovirus A71
  EC50: 0.09 µM
[2]
  CC50 at 96 h: > 100 µM
[3]
  IC50: 0.067 µM
SARS-CoV-2
  EC50: > 2 µM
[4]
  CC50 at 24 h: > 1000 µM

## O=C[C@H](C[C@@H]1CCNC1=O)NC(=O)[C@H](Cc1ccccc1)NC(=O)c1cnc2ccccc2n1
[1]
  IC50: 3.6 µM
Enterovirus A71
  EC50: 0.14 µM
[2]
  CC50 at 96 h: > 100 µM

## O=C[C@H](C[C@@H]1CCNC1=O)NC(=O)[C@H](Cc1ccccc1)NC(=O)c1cccc2c1OCCO2
[1]
  IC50: 3.01 µM
Enterovirus A71
  EC50: 0.77 µM
[2]
  CC50 at 96 h: > 100 µM
[3]
  IC50: 0.097 µM
SARS-CoV-2
  EC50: 8.21 µM
[4]
  CC50 at 24 h: > 1000 µM

## CCOC(=O)/C=C/[C@H](C[C@@H]1CCNC1=O)NC(=O)[C@H](Cc1ccc(F)cc1)NC(=O)[C@@H](NC(=O)c1cc(C)on1)C(C)C
[1]
  IC50: 1.89 µM
Enterovirus A71
  EC50: 0.011 µM
[2]
  CC50 at 96 h: > 100 µM

## O=C[C@H](C[C@@H]1CCNC1=O)NC(=O)[C@H](Cc1ccccc1)NC(=O)c1cc2ccccc2[nH]1
[5]
  Tmax: 0.25 h
Rhinovirus A2
  EC50: 1.62 µM
Rhinovirus B14
  EC50: 0.81 µM
[1]
  IC50: 2.36 µM
Enterovirus A71
  EC50: 0.03 µM
[2]
  CC50 at 96 h: > 100 µM
Enterovirus D68
  EC50: 0.03 µM
Coxsackievirus A21
  EC50: 0.43 µM
Coxsackievirus B3
  EC50: 4.19 µM
[6]
  Cmax: 14.6 µg/mL
[7]
  half-life: 5.36 h
[8]
  half-life: 4.96 h
[9]
  half-life: 5.85 h
[10]
  Tmax: 0.58 h
[11]
  Cmax: 2.76 µg/mL
[12]
  AUC(0-t) at 24 h: 16 µg·h/mL
[13]
  AUC(0-t) at 24 h: 3.57 µg·h/mL
[14]
  AUC(0-t) at 24 h: 1.73 µg·h/mL
[15]
  AUC(0-inf): 16.1 µg·h/mL
[16]
  AUC(0-inf): 3.58 µg·h/mL
[17]
  AUC(0-inf): 1.75 µg·h/mL
[18]
  clearance: 2.88 L/h/kg
[19]
  MRT: 1.69 h
[20]
  MRT: 1.34 h
[21]
  MRT: 1.42 h
[22]
  Vd: 4.12 L/kg
[3]
  IC50: 0.034 µM
SARS-CoV-2
  EC50: 0.29 µM
[4]
  CC50 at 24 h: 809 µM

## Cc1cc(C(=O)N[C@@H](Cc2ccccc2)C(=O)N[C@H](C=O)C[C@@H]2CCNC2=O)no1
[1]
  IC50: 2.09 µM
Enterovirus A71
  EC50: 0.32 µM
[2]
  CC50 at 96 h: > 100 µM

## O=C(/C=C/c1ccccc1)N[C@@H](Cc1ccccc1)C(=O)N[C@H](/C=C/C(=O)OCc1ccccc1)C[C@@H]1CCNC1=O
[1]
  IC50: 2.06 µM
Enterovirus A71
  EC50: 3.1 µM
[2]
  CC50 at 96 h: > 100 µM

## O=C[C@H](C[C@@H]1CCNC1=O)NC(=O)[C@H](Cc1ccccc1)NC(=O)c1ccc2occc2c1
[1]
  IC50: 2.37 µM
Enterovirus A71
  EC50: 0.29 µM
[2]
  CC50 at 96 h: > 100 µM
[3]
  IC50: 0.059 µM
SARS-CoV-2
  EC50: 0.76 µM
[4]
  CC50 at 24 h: > 1000 µM

## CC(C)[C@H](NC(=O)c1cc2ccccc2o1)C(=O)N[C@@H](Cc1ccccc1)C(=O)N[C@H](C=O)C[C@@H]1CCNC1=O
[1]
  IC50: 2.43 µM
Enterovirus A71
  EC50: 0.096 µM
[2]
  CC50 at 96 h: > 100 µM
[3]
  IC50: 0.067 µM
SARS-CoV-2
  EC50: 5.62 µM
[4]
  CC50 at 24 h: > 1000 µM

## O=C[C@H](C[C@@H]1CCNC1=O)NC(=O)[C@H](Cc1ccccc1)NC(=O)c1ccc2[nH]ccc2c1
[1]
  IC50: 3.83 µM
Enterovirus A71
  EC50: 0.69 µM
[2]
  CC50 at 96 h: > 100 µM

## O=C[C@H](C[C@@H]1CCNC1=O)NC(=O)[C@H](Cc1ccccc1)NC(=O)c1cncc(F)c1
[1]
  IC50: 2.02 µM
Enterovirus A71
  EC50: 0.47 µM
[2]
  CC50 at 96 h: > 100 µM

## CC(C)[C@H](NC(=O)c1cc2ccccc2[nH]1)C(=O)N[C@@H](Cc1ccccc1)C(=O)N[C@H](C=O)C[C@@H]1CCNC1=O
Rhinovirus A2
  EC50: 1.02 µM
Rhinovirus B14
  EC50: 0.98 µM
[1]
  IC50: 4.16 µM
Enterovirus A71
  EC50: 0.12 µM
[2]
  CC50 at 96 h: 72.5 µM
Enterovirus D68
  EC50: 0.26 µM
Coxsackievirus A21
  EC50: 0.51 µM
Coxsackievirus B3
  EC50: 9.15 µM
[3]
  IC50: 0.068 µM
SARS-CoV-2
  EC50: 4.22 µM
[4]
  CC50 at 24 h: > 1000 µM
